Results pooled from the literature.
Effect on: cell growth or viability

O=C(O)c1ccc(P(c2ccccc2)c2ccccc2)cc1  CC50 (NIH3T3; resazurin; 18 h): 210 µg/mL
COc1ccc(S(=O)(=O)ON=C2C=C(C)C(=O)C(C)=C2)cc1  CC50 (PC-3): 4.74 µM
COc1cccc2c1C(=O)c1c(O)c3c(c(O)c1C2=O)C[C@@](O)(C(=O)CO)C[C@@H]3O[C@H]1C[C@H](N)[C@H](O)[C@H](C)O1  CC50 (HFF-1; resazurin; 72 h): 0.468 µM
N=C(N)NCc1ccc(NC(=O)c2ccc(C(=O)Nc3ccc(C4=CCN(C(=N)N)CC4)nn3)cc2)cc1  CC50 (NIH3T3; MTS; 24 h): 231 µM
O=C(CCl)Cn1nnc(-c2ccccc2)c1COC(=O)NCc1ccccc1  CC50 (HFF-1; ATP luminescence; 48 h): 20 µM
COc1cc(OC)cc([C@H]2C[C@@H](C)OC(=O)c3cc4ccccn4c32)c1 (racemic)  CC50 (HFF-1; resazurin; 72 h): > 100 µM
CCCCCCCCCCCCCCCc1ccc(CP(=O)(O)O)cc1  viability (Mm1; trypan blue; 10 µM; 20 h): > 93%
N=C(N)NCc1ccc(NC(=O)c2ccc(C(=O)Nc3ccc(C4=CCN(C(=N)N)CC4)cc3)cn2)cc1  CC50 (NIH3T3; MTS; 24 h): > 1170 µM
